Here are results for 60 compounds from ChEMBL document CHEMBL1150775, “Synthesis and evaluation of estrogen agonism of diaryl 4,5-dihydroisoxazoles, 3-hydroxyketones, 3-methoxyketones, and 1,3-diketones: a compound set forming a 4D molecular library” (J Med Chem, 2008).

The target of assay [1] is Estrogen receptor beta (Homo sapiens) (UniProt Q92731). As to the kind of experiment: Activation of human estrogen receptor beta expressed in HEK293 cells at 10 uM beta-galactosidase reporter gene assay relative to 3,17-beta-estradiol. Format: cell-based. The method in brief: (§1)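 HEK293 cells seeded a day ahead in phenol-free DMEM with 5% delipidated FBS. Calcium phosphate transfection for 4 h with 5 ng ERα or ERβ expression vector, 75 ng pERE2TATA-LUC reporter and 20 ng pCMVβ control. Test compound at 10 µM (vehicle 0.1% v/v) for 24 h. Luciferase normalized to β-galactosidase. Activity = 100% × (test − vehicle)/(10 nM E2 − vehicle). Mean of ≥3 independent transfections.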
Sequence of Estrogen receptor beta (Homo sapiens) (Q92731 whole entry): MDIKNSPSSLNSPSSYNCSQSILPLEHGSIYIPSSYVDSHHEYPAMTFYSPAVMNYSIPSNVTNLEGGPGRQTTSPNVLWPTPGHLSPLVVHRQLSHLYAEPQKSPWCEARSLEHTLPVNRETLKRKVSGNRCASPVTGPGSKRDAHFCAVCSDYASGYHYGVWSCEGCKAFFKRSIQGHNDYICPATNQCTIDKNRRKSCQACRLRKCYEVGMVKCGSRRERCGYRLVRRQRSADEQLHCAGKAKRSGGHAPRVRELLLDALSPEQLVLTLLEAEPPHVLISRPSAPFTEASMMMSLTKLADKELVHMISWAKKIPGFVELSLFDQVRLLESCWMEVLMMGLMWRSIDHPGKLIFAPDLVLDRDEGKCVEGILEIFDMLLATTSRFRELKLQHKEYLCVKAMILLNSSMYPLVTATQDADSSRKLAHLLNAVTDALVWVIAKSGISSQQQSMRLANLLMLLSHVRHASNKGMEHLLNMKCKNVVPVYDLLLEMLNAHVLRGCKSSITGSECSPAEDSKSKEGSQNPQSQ

Assay [2] concerns the target T1, Estrogen receptor (Homo sapiens) (UniProt P03372).
T1 sequence (whole entry): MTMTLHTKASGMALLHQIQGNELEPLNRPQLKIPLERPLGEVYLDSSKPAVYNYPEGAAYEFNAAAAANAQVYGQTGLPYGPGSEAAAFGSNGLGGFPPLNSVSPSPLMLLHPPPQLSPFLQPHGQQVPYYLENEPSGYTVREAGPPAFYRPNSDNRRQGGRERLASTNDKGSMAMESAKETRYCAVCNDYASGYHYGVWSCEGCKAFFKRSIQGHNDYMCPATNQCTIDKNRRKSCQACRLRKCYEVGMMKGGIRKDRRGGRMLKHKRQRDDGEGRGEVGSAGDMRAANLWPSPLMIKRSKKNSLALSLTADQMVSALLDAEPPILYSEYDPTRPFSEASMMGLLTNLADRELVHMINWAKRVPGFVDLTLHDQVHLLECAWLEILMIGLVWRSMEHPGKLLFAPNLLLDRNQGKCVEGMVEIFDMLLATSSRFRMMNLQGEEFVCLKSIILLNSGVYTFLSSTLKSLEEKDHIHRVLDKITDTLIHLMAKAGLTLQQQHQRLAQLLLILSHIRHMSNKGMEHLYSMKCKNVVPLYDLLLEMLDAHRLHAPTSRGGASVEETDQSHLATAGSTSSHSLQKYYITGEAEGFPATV
As to the kind of experiment: Activation of human estrogen receptor alpha expressed in HEK293 cells at 10 uM by beta-galactosidase reporter gene assay relative to 3,17 beta-estradiol. Format: cell-based. The procedure, abridged: as §1
On the technique in general: Reporter assays use an easily measured gene product as a stand-in for the process of interest.

Several values for one entry are separate records, joined by “and”; a condition that tells them apart may be missing. Identical values can stand only once.

Regarding `c1ccc(CCC2CC(c3ccccc3)=NO2)cc1` (single isomer, unassigned; 10b), the Activity in assay [1] is -6%; in assay [2], 1.1%. On the same counts, the results for `c1ccc(CCC2=NOC(Cc3cccc4ccccc34)C2)cc1` (single isomer, unassigned; 52b) are 6.5% and 17.2%. The corresponding values for `COc1ccccc1CC(=O)CC(Cc1ccc2ccccc2c1)OC` (single isomer, unassigned; 66b) are -0.5% and 4.3%. For `Oc1ccc(CCC2=NOC(Cc3ccc(F)cc3)C2)cc1` (stereo not drawn), the Activity in assay [1] was found to be 4.4%; in assay [2] it was 5.7%. The corresponding values for `c1ccc(CCCC2=NOC(Cc3ccccc3)C2)cc1` (stereo not drawn) are 13.6% and 31.3%. For the compound `Oc1ccccc1CCC1=NOC(Cc2ccccc2)C1` (stereo not drawn), the Activity in assay [1] turned out to be 18.4%; in assay [2] it was 111%. The corresponding values for `c1ccc(CC2=NOC(c3ccccc3)C2)cc1` (stereo not drawn) are 34.4% and 19.6%.

In the case of `O=C(CCc1ccccc1)CC(O)Cc1ccccc1` (stereo not drawn), the Activity in assay [1] came to 0.4%; in assay [2], 12.8%. With `c1ccc(CCC2=NOC(Cc3ccc4ccccc4c3)C2)cc1` (single isomer, unassigned; 53b), the Activity in assay [1] was found to be 3.8%; in assay [2], 13%. `c1ccc(CCC2=NOC(Cc3cccc4ccccc34)C2)cc1` (single isomer, unassigned; 52a): the Activity in assay [1] amounted to 10.5%; in assay [2], 34.1%. The corresponding values for `c1ccc(CCC2=NOC(Cc3ccccc3)C2)cc1` (single isomer, unassigned) are 1.1% and 68.4%.

Turning to `CS(C)=C(C(=O)CCc1ccccc1)C(=O)Cc1ccccc1`, the results for the Activity in assay [1] and in assay [2] were -7.1% and 0.5%, respectively. In the case of `Oc1ccc(CCC2=NOC(Cc3ccc(O)cc3)C2)cc1` (stereo not drawn), the Activity in assay [1] was 4.1% and 12%; in assay [2], 81.4% and 76.2%. In the case of `c1ccc(CCCC2=NOC(Cc3ccccc3)C2)cc1` (single isomer, unassigned), the results for the Activity in assay [1] and in assay [2] were 5.1% and 28.1%, respectively.

Take `CS(C)=C(C(=O)CCc1ccccc1)C(=O)c1ccccc1`: the Activity is 3.3% in assay [1] and -2.5% in assay [2]. `COC(CC(=O)CCc1ccccc1)Cc1ccc2ccccc2c1` (stereo not drawn): the Activity came to 12.4% in assay [1] and 30.4% in assay [2]. On the same counts, the results for `O=C(Cc1ccccc1)CC(O)Cc1ccccc1` (stereo not drawn) are 1.7% and 8.4%. For `Oc1ccc(CC2CC(CCc3ccccc3O)=NO2)cc1` (single isomer, unassigned; 75b), the values for the Activity in assay [1] and in assay [2] were 0.6% and 6.2%, respectively. Regarding `Oc1ccccc1CCC1=NOC(Cc2ccc(F)cc2)C1` (single isomer, unassigned; 73a), the Activity in assay [1] turned out to be 3.4%; in assay [2], 82%. On the same counts, the results for `COC(CC(=O)CCc1ccccc1)Cc1cccc2ccccc12` (stereo not drawn) are 2% and 35.5%.

Turning to `O=C(CCCc1ccccc1)CC(=O)Cc1ccccc1`, the Activity in assay [1] was found to be 4.2%; in assay [2], 27.7%. On to `CS(C)=C(C(=O)Cc1ccccc1)C(=O)c1ccccc1`, for which the Activity in assay [1] was 5.8%; in assay [2], -1.2%.

Turning to `COC(CC(=O)Cc1cccc2ccccc12)Cc1cccc2ccccc12` (single isomer, unassigned; 64a), the Activity was -0.5% in assay [1] and 5.6% in assay [2]. On the same counts, the results for `O=C(CCCc1ccccc1)CC(O)CCc1ccccc1` (stereo not drawn) are -7.1% and 2.2%. Consider `Oc1ccc(CCC2=NOC(Cc3ccccc3)C2)cc1` (stereo not drawn), for which the Activity was determined as 143% in assay [1] and 171% in assay [2]. On the same counts, the results for `O=C(CCc1ccccc1)CC(O)Cc1cccc2ccccc12` (stereo not drawn) are 1.7% and 12.1%. On the same counts, the results for `CS(C)=C(C(=O)CCCc1ccccc1)C(=O)Cc1ccccc1` are -1.7% and 3.7%. Regarding `Oc1ccc(CCC2=NOC(Cc3ccc(F)cc3)C2)cc1` (single isomer, unassigned), the Activity in assay [1] stood at 28.4%; in assay [2], 77.8%. Turning to `COc1ccccc1CC(=O)CC(Cc1cccc2ccccc12)OC` (single isomer, unassigned; 63b), the Activity in assay [1] is -0.2%; in assay [2] it was 0.6%. For the compound `COc1ccccc1CC(CC(=O)Cc1ccc2ccccc2c1)OC` (single isomer, unassigned), the Activity in assay [1] and in assay [2] was 0.3% in each case. On to `c1ccc(CCC2=NOC(CCc3ccccc3)C2)cc1` (single isomer, unassigned; 18a), for which the Activity in assay [1] was 0.2%; in assay [2], 3.4%. `Oc1ccc(CC2CC(CCc3ccccc3O)=NO2)cc1` (single isomer, unassigned; 75a): the Activity was 2.5% in assay [1] and 20.4% in assay [2]. On the same counts, the results for `O=C(CCc1ccccc1)CC(O)Cc1ccc(F)cc1` (stereo not drawn) are 5.7% and 30.1%. On the same counts, the results for `COc1ccc(CC2CC(CCc3ccccc3)=NO2)cc1` (single isomer, unassigned; 50a) are 10.6% and 0.8%. With `O=C(CCc1ccccc1)CC(O)Cc1ccc2ccccc2c1` (single isomer, unassigned; 57b), the Activity in assay [1] and in assay [2] was 20.1% throughout.

Consider `COC(CC(=O)CCc1ccccc1)Cc1ccccc1` (stereo not drawn), for which the figures for the Activity in assay [1] and in assay [2] were 1.3% and 9.9%, respectively. On the same counts, the results for `c1ccc(CCC2=NOC(c3ccccc3)C2)cc1` (single isomer, unassigned; 12a) are 9.8% and 16.4%. On the same counts, the results for `COC(CCc1ccccc1)CC(=O)CCc1ccccc1` (stereo not drawn) are 19.5% and 14.5%. The corresponding values for `c1ccc(CCC2=NOC(Cc3ccc4ccccc4c3)C2)cc1` (single isomer, unassigned; 53a) are 8.2% and 22.3%. In the case of `Oc1ccc(CCC2=NOC(Cc3ccccc3)C2)cc1` (single isomer, unassigned), the Activity worked out at 41.5% in assay [1] and 24.3% in assay [2]. The corresponding values for `COc1ccc(CC(CC(=O)CCc2ccccc2)OC)cc1` (stereo not drawn) are 4% and 28.5%. On the same counts, the results for `O=C(CCc1ccccc1)CC(O)CCc1ccccc1` (stereo not drawn) are 1% and 16.2%. As for `O=C(CC(=O)c1ccccc1)Cc1ccccc1`, the Activity in assay [1] worked out at 9.7%; in assay [2], 5.4%. The corresponding values for `O=C(CC(O)CCc1ccccc1)c1ccccc1` (stereo not drawn) are 15.4% and 13%. In the case of `Oc1ccccc1CCC1=NOC(Cc2ccc(F)cc2)C1` (single isomer, unassigned; 73b), the Activity in assay [1] is -2.4%; in assay [2], 11.1%.

In the case of `COC(CC(=O)CCCc1ccccc1)Cc1ccccc1` (stereo not drawn), the results for the Activity in assay [1] and in assay [2] were 30.4% and 24.5%, respectively. The corresponding values for `COC(CCc1ccccc1)CC(=O)Cc1ccccc1` (stereo not drawn) are 0.2% and 12%. The corresponding values for `COc1ccccc1CC(=O)CC(Cc1ccc2ccccc2c1)OC` (single isomer, unassigned; 66a) are -0.5% and 3.5%. Take `c1ccc(CCCC2=NOC(c3ccccc3)C2)cc1` (stereo not drawn): the Activity in assay [1] is 17.2% and -3.1%. For `COC(CC(=O)CCc1ccccc1)Cc1ccc(F)cc1` (stereo not drawn), the Activity in assay [1] is 11.2%; in assay [2], 33.1%. Turning to `CS(C)=C(C(=O)CCCc1ccccc1)C(=O)CCc1ccccc1`, the Activity is -4.6% in assay [1] and 0.6% in assay [2]. `O=C(CCCc1ccccc1)CC(O)Cc1ccccc1` (stereo not drawn): the figures for the Activity in assay [1] and in assay [2] were 9.1% and 24.7%, respectively. On the same counts, the results for `O=C(Cc1ccccc1)CC(O)CCc1ccccc1` (stereo not drawn) are 0.2% and 4.3%. In the case of `Oc1ccccc1CCC1=NOC(Cc2ccccc2)C1` (single isomer, unassigned), the Activity in assay [1] amounted to 30.5%; in assay [2], 39.7%. The corresponding values for `c1ccc(CCC2=NOC(c3ccccc3)C2)cc1` (single isomer, unassigned; 12b) are 8.1% and 11.2%. On the same counts, the results for `COC(CC(=O)c1ccccc1)Cc1ccccc1` (stereo not drawn) are 18.4% and 0.3%. As for `COC(CC(=O)Cc1ccc(F)cc1)Cc1cccc2ccccc12` (single isomer, unassigned; 62b), the Activity in assay [1] is -0.5%; in assay [2] it was 4.5%.

Consider `O=C(CCc1ccccc1)CC(O)c1ccccc1` (single isomer, unassigned; 23a), for which the Activity worked out at 20.5% in assay [1] and 78.8% in assay [2]. As to `CS(C)=C(C(=O)CCc1ccccc1)C(=O)CCc1ccccc1`, the Activity in assay [1] stood at 0.3%; in assay [2], 1%. As for `c1ccc(CC2CC(c3ccccc3)=NO2)cc1` (stereo not drawn), the Activity in assay [1] is 12.8% and 6.6%.
